According to ChEMBL document CHEMBL3045405, “Enantioselective oxidative damage of chiral pesticide dichlorprop to maize” (J Agric Food Chem, 2011):

Legend:
[1] = Phytotoxicity against Zea mays (maize) assessed as inhibition of root length at 0.05 mg/L and at 25 degC/20 degC day/night temperature 14 hr photoperiod for 3 days; type: organism-based; details: in vivo
Procedure, shortened: (§1)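 Maize seeds were surface-sterilized in 3% H2O2 for 10 min and germinated on moist filter paper at 27 °C in the dark. Seedlings were exposed to (rac)-, (S)- or (R)-DCPP in sterile deionized water (0–1.0 mg L-1), with solutions renewed daily, at 80% relative humidity and repositioned daily. Fresh weight, root length and shoot height were compared with the water control after 3 days.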

[2] = test system: Zea mays; test: Induction of hydroxyl radical production in Zea mays (maize) root assessed as ROS adducts formation at 1 mg/L measured after 3 days by EPR analysis; type: organism-based; details: in vivo, 72 h
Procedure, shortened: (§2)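 Roots of maize exposed for 3 days were rinsed in ice-cold 0.1 M CaCl2. Under nitrogen, 0.5 g was homogenized with 1.0 mL of fresh 100 mM PBN in DMSO, incubated 37 °C for 15 min, and centrifuged 4500 rpm, 3 min, 4 °C. Signal expressed relative to control.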

[3] = Phytotoxicity against Zea mays (maize) assessed as inhibition of root length at 0.5 mg/L and at 25 degC/20 degC day/night temperature 14 hr photoperiod for 3 days; type: organism-based; details: in vivo; procedure, shortened: as §1
[4] = Phytotoxicity against Zea mays (maize) assessed as inhibition of fresh weight at 0.02 mg/L and at 25 degC/20 degC day/night temperature 14 hr photoperiod for 3 days; type: organism-based; details: in vivo; procedure, shortened: as §1
[5] = Phytotoxicity against Zea mays (maize) assessed as inhibition of root length at 1 mg/L and at 25 degC/20 degC day/night temperature 14 hr photoperiod for 3 days; type: organism-based; details: in vivo; procedure, shortened: as §1
[6] = Phytotoxicity against Zea mays (maize) assessed as inhibition of seed germination at 0.1 mg/L and at 27 degC in the dark for 3 days; details: in vivo
[7] = Phytotoxicity against Zea mays (maize) assessed as inhibition of shoot height at 0.02 mg/L and at 25 degC/20 degC day/night temperature 14 hr photoperiod for 3 days; type: organism-based; details: in vivo; procedure, shortened: as §1
[8] = test system: Zea mays; test: Induction of SOD activity in Zea mays (maize) root at 0.02 mg/L measured after 3 days; type: organism-based; details: in vivo, 72 h
Procedure, shortened: (§3)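 Maize roots after 3 days' exposure to DCPP enantiomers (0–1.0 mg L-1, test solutions renewed daily). Fresh roots (1.0 g) homogenized on ice in 0.05 M sodium phosphate buffer pH 7.8 with 1% (w/v) polyvinylpyrrolidone, then centrifuged 10 000 rpm, 10 min, 4 °C. The supernatant was used for enzyme assays, with protein by Bradford (BSA standard). Mean ± SEM of three replicate cultures.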

[9] = Phytotoxicity against Zea mays (maize) assessed as inhibition of fresh weight at 1 mg/L and at 25 degC/20 degC day/night temperature 14 hr photoperiod for 3 days; type: organism-based; details: in vivo; procedure, shortened: as §1
[10] = Phytotoxicity against Zea mays (maize) assessed as inhibition of shoot height at 0.5 mg/L and at 25 degC/20 degC day/night temperature 14 hr photoperiod for 3 days; type: organism-based; details: in vivo; procedure, shortened: as §1
[11] = Phytotoxicity against Zea mays (maize) assessed as inhibition of fresh weight at 0.05 mg/L and at 25 degC/20 degC day/night temperature 14 hr photoperiod for 3 days; type: organism-based; details: in vivo; procedure, shortened: as §1
[12] = Phytotoxicity against Zea mays (maize) assessed as inhibition of seed germination at 0.02 mg/L and at 27 degC in the dark for 3 days; details: in vivo
[13] = Phytotoxicity against Zea mays (maize) assessed as inhibition of seed germination at 0.05 mg/L and at 27 degC in the dark for 3 days; details: in vivo
[14] = test system: Zea mays; test: Induction of hydroxyl radical production in Zea mays (maize) root assessed as PBN adducts formation at 1 mg/L measured after 3 days by EPR analysis; type: organism-based; details: in vivo, 72 h; procedure, shortened: as §2
[15] = Phytotoxicity against Zea mays (maize) assessed as inhibition of root length at 0.1 mg/L and at 25 degC/20 degC day/night temperature 14 hr photoperiod for 3 days; type: organism-based; details: in vivo; procedure, shortened: as §1
[16] = Phytotoxicity against Zea mays (maize) assessed as inhibition of shoot height at 0.1 mg/L and at 25 degC/20 degC day/night temperature 14 hr photoperiod for 3 days; type: organism-based; details: in vivo; procedure, shortened: as §1
[17] = Phytotoxicity against Zea mays (maize) assessed as inhibition of fresh weight at 0.1 mg/L and at 25 degC/20 degC day/night temperature 14 hr photoperiod for 3 days; type: organism-based; details: in vivo; procedure, shortened: as §1
[18] = Phytotoxicity against Zea mays (maize) assessed as inhibition of shoot height at 0.05 mg/L and at 25 degC/20 degC day/night temperature 14 hr photoperiod for 3 days; type: organism-based; details: in vivo; procedure, shortened: as §1
[19] = Phytotoxicity against Zea mays (maize) assessed as inhibition of seed germination at 1 mg/L and at 27 degC in the dark for 3 days; details: in vivo
[20] = Phytotoxicity against Zea mays (maize) assessed as inhibition of shoot height at 1 mg/L and at 25 degC/20 degC day/night temperature 14 hr photoperiod for 3 days; type: organism-based; details: in vivo; procedure, shortened: as §1
[21] = Phytotoxicity against Zea mays (maize) assessed as inhibition of seed germination at 0.5 mg/L and at 27 degC in the dark for 3 days; details: in vivo
[22] = Phytotoxicity against Zea mays (maize) assessed as inhibition of fresh weight at 0.5 mg/L and at 25 degC/20 degC day/night temperature 14 hr photoperiod for 3 days; type: organism-based; details: in vivo; procedure, shortened: as §1
[23] = Phytotoxicity against Zea mays (maize) assessed as inhibition of root length at 0.02 mg/L and at 25 degC/20 degC day/night temperature 14 hr photoperiod for 3 days; type: organism-based; details: in vivo; procedure, shortened: as §1
[24] = test system: Zea mays; test: Induction of POD activity in Zea mays (maize) root at 0.05 mg/L measured after 3 days; type: organism-based; details: in vivo, 72 h; procedure, shortened: as §3
[25] = test system: Zea mays; test: Induction of POD activity in Zea mays (maize) root at 0.02 mg/L measured after 3 days; type: organism-based; details: in vivo, 72 h; procedure, shortened: as §3
[26] = test system: Zea mays; test: Induction of POD activity in Zea mays (maize) root at 0.1 mg/L measured after 3 days; type: organism-based; details: in vivo, 72 h; procedure, shortened: as §3

Row | SMILES | inhibition at 72 h, 0.05 mg/L [1] [%] | Activity [2] | inhibition at 72 h, 0.5 mg/L [3] [%] | inhibition at 72 h, 0.02 mg/L [4] [%] | inhibition at 72 h, 1 mg/L [5] [%] | inhibition at 72 h, 0.1 mg/L [6] [%] | inhibition at 72 h, 0.02 mg/L [7] [%] | Activity [8] | inhibition at 72 h, 1 mg/L [9] [%] | inhibition at 72 h, 0.5 mg/L [10] [%] | inhibition at 72 h, 0.05 mg/L [11] [%] | inhibition at 72 h, 0.02 mg/L [12] [%] | inhibition at 72 h, 0.05 mg/L [13] [%] | Activity [14] | inhibition at 72 h, 0.1 mg/L [15] [%] | inhibition at 72 h, 0.1 mg/L [16] [%] | inhibition at 72 h, 0.1 mg/L [17] [%] | inhibition at 72 h, 0.05 mg/L [18] [%] | inhibition at 72 h, 1 mg/L [19] [%] | inhibition at 72 h, 1 mg/L [20] [%] | other results
1 | CC(Oc1ccc(Cl)cc1Cl)C(=O)O (racemic) [RAC-DICHLORPROP] | 19.3 | Toxic | 36.7 | 2.75 | 40.1 | 12.2 | 2.14 | Non-toxic | 39.7 | 17.6 | 4.28 | 3.57 | 8.38 | Toxic | 24.5 | 7.9 | 10 | 4.02 | 31.7 | 31.1 | inhibition at 72 h, 0.5 mg/L [21]: 21.4%; inhibition at 72 h, 0.5 mg/L [22]: 31.3%; inhibition at 72 h, 0.02 mg/L [23]: 12.7%; Activity [24]: Toxic
2 | C[C@@H](Oc1ccc(Cl)cc1Cl)C(=O)O [(R)-DICHLORPROP] | 23.5 | Toxic | 38.4 | 5.76 | 42 | 16.1 | 3.52 | Toxic | 42.7 | 20.7 | 14.8 | 6.64 | 10.7 | Toxic | 26.6 | 8.61 | 24.6 | 5.27 | 41.4 | 36.7 | Activity [25]: Toxic; inhibition at 72 h, 0.5 mg/L [21]: 34.9%; inhibition at 72 h, 0.5 mg/L [22]: 36.7%; inhibition at 72 h, 0.02 mg/L [23]: 14.3%
3 | C[C@H](Oc1ccc(Cl)cc1Cl)C(=O)O [(S)-DICHLORPROP] | 17.3 | Toxic | 34.9 | 2.12 | 39.9 | 9.67 | 2.06 | Non-toxic | 38.1 | 15.9 | 2.94 | 2.1 | 4.75 | Toxic | 22.7 | 6.28 | 9.5 | 3.12 | 21.9 | 30.6 | Activity [26]: Toxic; inhibition at 72 h, 0.5 mg/L [21]: 11.4%; inhibition at 72 h, 0.5 mg/L [22]: 30.2%; inhibition at 72 h, 0.02 mg/L [23]: 11.4%
